In ChEMBL document CHEMBL3407457, “Microwave-assisted synthesis of certain pyrrolylpyridines, some derived ring systems and their evaluation as anticancer and antioxidant agents” (Eur J Med Chem, 2015):
Activity calls are given as the source filed them. The rule behind the calls is not given here.

Key:
[1] = Antioxidant activity assessed as DPPH radical scavenging activity at 10^-4 M incubated for 30 mins by spectrophotometry; assay type: physicochemical; conditions: 0.5 h, 100 µM
Procedure, shortened: (§1)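 Compound at 10^-3 or 10^-4 M mixed with methanolic DPPH (0.1 mL of 1 mM stock; 3 mL total volume), shaken, kept in the dark 30 min at room temperature. Absorbance read at 517 nm. Scavenging (%) = (A_control − A_sample)/A_control × 100, where the control is DPPH in methanol alone. BHT served as reference antioxidant. Triplicate, mean ± SD of three independent experiments.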

[2] = Antioxidant activity assessed as DPPH radical scavenging activity at 10^-3 M incubated for 30 mins by spectrophotometry; assay type: physicochemical; conditions: 0.5 h, 1000 µM; procedure, shortened: as §1
[3] = (§2) Growth inhibition of human EKVX cells at 10 uM after 48 hrs by sulforhodamine B assay; assay type: functional; conditions: read-out: GI
Procedure, shortened: (§3)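 NCI-60 primary screen: cells given a single 10 µM dose under 48 h continuous exposure. Growth/viability estimated by sulforhodamine B protein assay. Reported as percent growth of treated cells (mean graph), expressed as percent growth inhibition.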

[4] = Growth inhibition of human HOP92 cells at 10 uM after 48 hrs by sulforhodamine B assay; assay type: functional; conditions: HOP-92, 48 h, read-out: GI; procedure, shortened: as §3
[5] = system: NCI-H522; assay: Growth inhibition of human NCI-H522 cells at 10 uM after 48 hrs by sulforhodamine B assay; assay type: functional; conditions: for inhibition of growth at 10 µM: NCI-H522, 48 h, read-out: GI; procedure, shortened: as §3
[6] = (§4) Growth inhibition of human HCT116 cells at 10 uM after 48 hrs by sulforhodamine B assay; assay type: functional; conditions: HCT-116, 48 h, read-out: GI; procedure, shortened: as §3
[7] = Growth inhibition of human HCT15 cells at 10 uM after 48 hrs by sulforhodamine B assay; assay type: functional; conditions: HCT-15, 48 h, read-out: GI; procedure, shortened: as §3
[8] = (§5) Growth inhibition of human Hs 578T cells at 10 uM after 48 hrs by sulforhodamine B assay; assay type: functional; conditions: read-out: GI; procedure, shortened: as §3
[9] = system: MDA-MB-468; assay: Growth inhibition of human MDA-MB-468 cells at 10 uM after 48 hrs by sulforhodamine B assay; assay type: functional; procedure, shortened: as §3
[10] = system: T47D; assay: Growth inhibition of human T47D cells at 10 uM after 48 hrs by sulforhodamine B assay; assay type: functional; conditions: read-out: GI; procedure, shortened: as §3
[11] = system: IGROV-1; assay: Growth inhibition of human IGROV1 cells at 10 uM after 48 hrs by sulforhodamine B assay; assay type: functional; conditions: IGROV-1, 48 h, read-out: GI; procedure, shortened: as §3
[12] = Growth inhibition of human OVCAR4 cells at 10 uM after 48 hrs by sulforhodamine B assay; assay type: functional; conditions: OVCAR-4, 48 h, read-out: GI; procedure, shortened: as §3
[13] = system: CCRF-CEM; assay: Growth inhibition of human CCRF-CEM cells at 10 uM after 48 hrs by sulforhodamine B assay; assay type: functional; conditions: read-out: GI; procedure, shortened: as §3
[14] = system: HL-60(TB); assay: Growth inhibition of human HL-60(TB) cells at 10 uM after 48 hrs by sulforhodamine B assay; assay type: functional; conditions: HL-60, 48 h, read-out: GI
Procedure, shortened: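 NCI-60 one-dose primary screen, HL-60(TB) within the leukemia subpanel. Single 10 µM concentration, 48 h continuous exposure. Growth estimated by sulforhodamine B protein assay. Percent growth of treated cells expressed as percentage growth inhibition (GI%).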

[15] = system: K562; assay: Growth inhibition of human K562 cells at 10 uM after 48 hrs by sulforhodamine B assay; assay type: functional; conditions: for inhibition of growth at 10 µM: K562, 48 h, read-out: GI; procedure, shortened: as §3
[16] = Growth inhibition of human MOLT4 cells at 10 uM after 48 hrs by sulforhodamine B assay; assay type: functional; conditions: MOLT-4, 48 h, read-out: GI; procedure, shortened: as §3
[17] = Growth inhibition of human RPMI8226 cells at 10 uM after 48 hrs by sulforhodamine B assay; assay type: functional; conditions: RPMI-8226, 48 h, read-out: GI; procedure, shortened: as §3
[18] = system: A498; assay: Growth inhibition of human A498 cells at 10 uM after 48 hrs by sulforhodamine B assay; assay type: functional; conditions: A498, 48 h, read-out: GI; procedure, shortened: as §3
[19] = system: ACHN; assay: Growth inhibition of human ACHN cells at 10 uM after 48 hrs by sulforhodamine B assay; assay type: functional; conditions: for inhibition of growth at 10 µM: read-out: GI; procedure, shortened: as §3
[20] = system: CAKI-1; assay: Growth inhibition of human CAKI-1 cells at 10 uM after 48 hrs by sulforhodamine B assay; assay type: functional; procedure, shortened: as §3
[21] = (§6) Growth inhibition of human UO31 cells at 10 uM after 48 hrs by sulforhodamine B assay; assay type: functional; conditions: UO-31, 48 h, read-out: GI; procedure, shortened: as §3
[22] = (§7) Growth inhibition of human LOXIMVI cells at 10 uM after 48 hrs by sulforhodamine B assay; assay type: functional; conditions: LOX IMVI, read-out: GI; procedure, shortened: as §3
[23] = system: SK-MEL-5; assay: Growth inhibition of human SK-MEL-5 cells at 10 uM after 48 hrs by sulforhodamine B assay; assay type: functional; conditions: for inhibition of growth at 10 µM: SK-MEL-5, 48 h, read-out: GI; procedure, shortened: as §3
[24] = Growth inhibition of human UACC62 cells at 10 uM after 48 hrs by sulforhodamine B assay; assay type: functional; conditions: UACC-62, 48 h, read-out: GI; procedure, shortened: as §3
[25] = (§8) Growth inhibition of human PC3 cells at 10 uM after 48 hrs by sulforhodamine B assay; assay type: functional; conditions: PC-3, 48 h, read-out: GI; procedure, shortened: as §3
[26] = system: SNB-75; assay: Growth inhibition of human SNB75 cells at 10 uM after 48 hrs by sulforhodamine B assay; assay type: functional; conditions: for inhibition of growth at 10 µM: SNB-75, 48 h, read-out: GI; procedure, shortened: as §3
[27] = system: U-251; assay: Growth inhibition of human U251 cells at 10 uM after 48 hrs by sulforhodamine B assay; assay type: functional; conditions: for inhibition of growth at 10 µM: U-251, 48 h, read-out: GI; procedure, shortened: as §3
[28] = system: EKVX; assay: as §2; assay type: functional; procedure, shortened: as §3
[29] = system: HCT-116; assay: as §4; assay type: functional; procedure, shortened: as §3
[30] = system: Hs-578T; assay: as §5; assay type: functional; procedure, shortened: as §3
[31] = system: UO-31; assay: as §6; assay type: functional; procedure, shortened: as §3
[32] = system: LOX IMVI; assay: as §7; assay type: functional; procedure, shortened: as §3
[33] = system: PC-3; assay: as §8; assay type: functional; procedure, shortened: as §3

In the case of CCSc1nc(N)c2c(-c3cccn3C)c3c(nc2n1)C(C)CCC3 (centres undefined), the “inhibition (INH)” value [1] is reported as 16%, the “inhibition (INH)” value [2] is reported as 28% and the inhibition of growth at 10 µM [3] is reported as 34.1%. For the same compound, the inhibition of growth at 10 µM [4] was 28.7%, the inhibition of growth at 10 µM [5] was 33.8% and the inhibition of growth at 10 µM [6] was 35.3%. It also gave an inhibition of growth at 10 µM [7] of 10.8%, an inhibition of growth at 10 µM [8] of 15.2% and an inhibition of growth at 10 µM ([9]; MDA-MB-468, 48 h, read-out: GI) of 15.4%. It also gave an inhibition of growth at 10 µM [10] of 54.2%, an inhibition of growth at 10 µM [11] of 35.3% and an inhibition of growth at 10 µM [12] of 23.4%. The inhibition of growth at 10 µM [13] was 21.6%, the inhibition of growth at 10 µM [14] was 25.8% and the inhibition of growth at 10 µM [15] was 37.4%. The inhibition of growth at 10 µM [16] was 42.3%, the inhibition of growth at 10 µM [17] was 68.5% and the inhibition of growth at 10 µM [18] was 26.5%. The inhibition of growth at 10 µM [19] was 11.9%, the inhibition of growth at 10 µM ([20]; CAKI-1, 48 h, read-out: GI) was 21.7% and the inhibition of growth at 10 µM [21] was 45.8%. For the same compound, the inhibition of growth at 10 µM [22] was 12.9%, the inhibition of growth at 10 µM [23] was 13.1% and the inhibition of growth at 10 µM [24] was 24.1%. It also gave an inhibition of growth at 10 µM [25] of 57.1%, an inhibition of growth at 10 µM [26] of 21.4% and an inhibition of growth at 10 µM [27] of 16.7%.

With CC1CCCc2c1nc1ncn3ncnc3c1c2-c1cccn1C (centres undefined) the “growth inhibition (GI)” value [28] was “inactive”, the inhibition of growth at 10 µM [4] was 10.1% and the “growth inhibition (GI)” value [5] was “inactive”. For the same compound, the “growth inhibition (GI)” value [29] was “inactive”, the inhibition of growth at 10 µM [7] was 6.3% and the “growth inhibition (GI)” value [30] was “inactive”. The “growth inhibition (GI)” value [9] was “inactive”, the inhibition of growth at 10 µM [10] was 11.8% and the inhibition of growth at 10 µM [11] was 7.9%. It also gave an inhibition of growth at 10 µM [12] of 6.1%, an inhibition of growth at 10 µM [13] of 10.3% and an inhibition of growth at 10 µM [14] of 8.5%. For the same compound, the “growth inhibition (GI)” value [15] was “inactive”, the inhibition of growth at 10 µM [16] was 20.4% and the inhibition of growth at 10 µM [17] was 12.2%. For the same compound, the inhibition of growth at 10 µM [18] was 5.7%, the “growth inhibition (GI)” value [19] was “inactive” and the “growth inhibition (GI)” value [20] was “inactive”. The “growth inhibition (GI)” value [31] was “inactive”, the “growth inhibition (GI)” value [32] was “inactive” and the “growth inhibition (GI)” value [23] was “inactive”. For the same compound, the inhibition of growth at 10 µM [24] was 8.3%, the “growth inhibition (GI)” value [33] was “inactive” and the “growth inhibition (GI)” value [26] was “inactive”. The “growth inhibition (GI)” value [27] was “inactive”.

With CC1CCCc2c1nc1[nH]c(=S)nc(N)c1c2-c1cccn1C (centres undefined) the “inhibition (INH)” value [1] was 14%, the “inhibition (INH)” value [2] was 26% and the inhibition of growth at 10 µM [3] was 18.9%. The inhibition of growth at 10 µM [4] was 36.4%, the inhibition of growth at 10 µM [5] was 29.7% and the inhibition of growth at 10 µM [6] was 22.6%. For the same compound, the inhibition of growth at 10 µM [7] was 13.4%, the “growth inhibition (GI)” value [30] was “inactive” and the “growth inhibition (GI)” value [9] was “inactive”. It also gave an inhibition of growth at 10 µM [10] of 40.1%, an inhibition of growth at 10 µM [11] of 34.4% and an inhibition of growth at 10 µM [12] of 13.8%. It also gave an inhibition of growth at 10 µM [13] of 26.7%, an inhibition of growth at 10 µM [14] of 33.2% and an inhibition of growth at 10 µM [15] of 29.6%. For the same compound, the inhibition of growth at 10 µM [16] was 32.6%, the inhibition of growth at 10 µM [17] was 51.9% and the inhibition of growth at 10 µM [18] was 41.3%. The inhibition of growth at 10 µM [19] was 15.2%, the “growth inhibition (GI)” value [20] was “inactive” and the inhibition of growth at 10 µM [21] was 34.7%. It also gave an inhibition of growth at 10 µM [22] of 10.7%, an inhibition of growth at 10 µM [23] of 18.4% and an inhibition of growth at 10 µM [24] of 23.5%. For the same compound, the inhibition of growth at 10 µM [25] was 19.8%, the inhibition of growth at 10 µM [26] was 17.5% and the inhibition of growth at 10 µM [27] was 21.4%.
